In one assay the target is PDE4B2 (Homo sapiens, UniProt Q07343). Briefly: PDE isoform selectivity, IMAP FP assay. The settings on record: read-out: % inhibition at 50 μM, PDE4B2 (cAMP). The assay is classed as biochemical. In outline: (§1)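 Recombinant PDE enzymes were used at concentrations set empirically to give EC80 activity, in 10 mM Tris-HCl pH 7.4, 10 mM MgCl2, 0.1 mg/mL BSA. Test compound was preincubated with enzyme for 60 min at 30°C. TAMRA-cGMP (ex530/em590) or FAM-cAMP (ex485/em530), 50 nmol/L final, was then added for 30 min at 30°C. IMAP binding reagent followed for 10 min at 30°C, and fluorescence polarization was read.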

Another assay deals with PDE3A (Homo sapiens, UniProt Q14432). Briefly: PDE isoform selectivity, IMAP FP assay. The assay is classed as biochemical. Put shortly: as §1
In a further assay the target is human recombinant PDE5 (Homo sapiens, UniProt O76074). Briefly: PDE5 inhibition, IMAP fluorescence polarization assay. Format: biochemical. For orientation: In fluorescence polarisation assays a small probe gives low polarisation when free and higher when bound to something large.
The next assay has as its target PDE11A (Homo sapiens, UniProt Q9HCR9). The assay can be described thus: PDE isoform selectivity, IMAP FP assay. The assay is classed as biochemical. In outline:
as §1

The next assay concerns the target PDE7A (Homo sapiens, UniProt Q13946). The assay can be described thus: PDE isoform selectivity, IMAP FP assay. Format: biochemical. The settings on record: read-out: % inhibition at 50 μM, PDE7A (cAMP). In outline: as §1
In assay [1] the test system is intracellular cGMP levels in HEK293 cells. Briefly: Luciferase cGMP biosensor assay. The assay is classed as cell-based, human. In outline: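 HEK293 cells stably expressing a GloSensor cGMP-40F construct (human PDE5A GAF-A fused to firefly luciferase) were G418-selected. Cells were seeded at 6×10⁴/well and attached overnight in DMEM + 10% FBS at 37°C, 5% CO2. They were preincubated at room temperature in CO2-independent medium with 10% FBS and 5 mmol/L luciferin. 50 μM sodium nitroprusside was added together with test compound, and luminescence was read every minute for 1 h.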

In the next assay the target is PDE6C (Homo sapiens, UniProt P51160). Briefly: PDE isoform selectivity, IMAP FP assay. Conditions: read-out: % inhibition at 50 μM, PDE6C (cGMP). Format: biochemical. Put shortly:
as §1

A further assay has as its target PDE10A (Homo sapiens, UniProt Q9Y233). The assay can be described thus: PDE isoform selectivity, IMAP FP assay. Format: biochemical. Put shortly:
as §1

The next assay deals with PDE9A (Homo sapiens, UniProt O76083). Briefly: PDE isoform selectivity, IMAP FP assay. The assay is classed as biochemical. Conditions: read-out: % inhibition at 50 μM, PDE9A (cGMP). In outline: as §1
The target of the next assay is PDE2A (Homo sapiens, UniProt O00408). Briefly: PDE isoform selectivity, IMAP FP assay. Format: biochemical.
The target of a further assay is PDE8A (Homo sapiens, UniProt O60658). Briefly: PDE isoform selectivity, IMAP FP assay. Format: biochemical. The settings on record: read-out: % inhibition at 50 μM, PDE8A (cAMP). In outline: as §1
In the next assay the target is PDE3B (Homo sapiens, UniProt Q13370). The assay can be described thus: PDE isoform selectivity, IMAP FP assay. The assay is classed as biochemical. Put shortly: as §1
Assay [2] deals with all other PDE isozymes, including PDE6 and PDE11. The assay can be described thus: PDE isozyme selectivity panel. Format: biochemical, human. Conditions: concentrations up to 50 μM.
The next assay has as its target PDE1A (Homo sapiens, UniProt P54750). Briefly: PDE isoform selectivity, IMAP FP assay. The assay is classed as biochemical. Put shortly:
as §1

Entries after “also recorded” stand apart in the source; their conditions may differ. Where two headings read alike, the source gives them in different places.

The values that follow come from PMC7686114 (Bioorganic chemistry, 2020).

PDE10A, sequence (Q9Y233 whole entry, canonical isoform): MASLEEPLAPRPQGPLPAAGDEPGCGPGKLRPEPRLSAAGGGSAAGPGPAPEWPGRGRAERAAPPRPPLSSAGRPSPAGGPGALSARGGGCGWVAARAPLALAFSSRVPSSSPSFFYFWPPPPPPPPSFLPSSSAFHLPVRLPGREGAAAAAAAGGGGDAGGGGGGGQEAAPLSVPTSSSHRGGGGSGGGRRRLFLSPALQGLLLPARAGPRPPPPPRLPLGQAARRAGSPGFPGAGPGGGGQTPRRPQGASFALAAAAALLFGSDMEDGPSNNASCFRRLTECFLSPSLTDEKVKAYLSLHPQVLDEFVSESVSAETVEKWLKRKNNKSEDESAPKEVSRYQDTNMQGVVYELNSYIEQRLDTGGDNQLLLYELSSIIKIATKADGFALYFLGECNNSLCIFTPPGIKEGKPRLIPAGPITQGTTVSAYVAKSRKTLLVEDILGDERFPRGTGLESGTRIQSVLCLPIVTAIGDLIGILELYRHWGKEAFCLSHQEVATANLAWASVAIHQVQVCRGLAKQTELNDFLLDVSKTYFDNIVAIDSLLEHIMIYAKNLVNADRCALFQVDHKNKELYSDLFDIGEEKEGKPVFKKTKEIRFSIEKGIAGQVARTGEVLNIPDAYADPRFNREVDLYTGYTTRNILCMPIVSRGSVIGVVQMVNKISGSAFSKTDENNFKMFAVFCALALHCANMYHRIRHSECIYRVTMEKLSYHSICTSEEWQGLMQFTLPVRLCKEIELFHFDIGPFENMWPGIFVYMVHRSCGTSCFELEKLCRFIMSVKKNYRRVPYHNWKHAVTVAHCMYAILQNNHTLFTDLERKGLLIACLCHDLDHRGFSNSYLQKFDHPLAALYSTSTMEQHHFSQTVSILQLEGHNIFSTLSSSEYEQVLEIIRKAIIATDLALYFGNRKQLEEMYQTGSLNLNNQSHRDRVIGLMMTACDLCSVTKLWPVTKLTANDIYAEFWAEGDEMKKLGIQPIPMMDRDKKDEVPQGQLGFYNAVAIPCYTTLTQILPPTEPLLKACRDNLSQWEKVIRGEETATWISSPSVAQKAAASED
PDE11A, sequence (Q9HCR9 whole entry, canonical isoform): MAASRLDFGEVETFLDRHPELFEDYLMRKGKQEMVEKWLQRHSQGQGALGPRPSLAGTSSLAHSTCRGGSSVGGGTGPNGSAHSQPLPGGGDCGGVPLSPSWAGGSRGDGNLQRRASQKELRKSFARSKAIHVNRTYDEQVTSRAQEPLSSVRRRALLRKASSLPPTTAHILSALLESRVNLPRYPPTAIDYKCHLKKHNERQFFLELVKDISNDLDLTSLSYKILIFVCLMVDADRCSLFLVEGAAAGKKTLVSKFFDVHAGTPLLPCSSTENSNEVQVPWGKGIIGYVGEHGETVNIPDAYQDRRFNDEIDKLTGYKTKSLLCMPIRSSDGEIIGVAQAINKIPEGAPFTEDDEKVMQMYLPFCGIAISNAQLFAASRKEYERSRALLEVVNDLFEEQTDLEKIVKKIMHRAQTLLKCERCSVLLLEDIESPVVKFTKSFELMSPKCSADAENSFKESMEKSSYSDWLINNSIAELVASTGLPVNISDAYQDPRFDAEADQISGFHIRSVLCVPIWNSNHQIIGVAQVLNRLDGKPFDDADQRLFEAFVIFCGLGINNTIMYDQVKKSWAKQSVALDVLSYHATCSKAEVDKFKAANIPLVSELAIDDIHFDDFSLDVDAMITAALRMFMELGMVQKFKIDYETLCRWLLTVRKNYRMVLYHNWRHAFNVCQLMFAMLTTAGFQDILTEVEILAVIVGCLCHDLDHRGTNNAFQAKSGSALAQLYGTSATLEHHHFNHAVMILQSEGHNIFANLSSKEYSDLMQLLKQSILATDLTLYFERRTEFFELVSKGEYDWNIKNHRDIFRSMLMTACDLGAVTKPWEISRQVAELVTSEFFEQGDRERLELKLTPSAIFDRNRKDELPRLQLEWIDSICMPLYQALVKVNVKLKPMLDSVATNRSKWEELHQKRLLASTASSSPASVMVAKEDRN
PDE3A, sequence (Q14432 whole entry, canonical isoform): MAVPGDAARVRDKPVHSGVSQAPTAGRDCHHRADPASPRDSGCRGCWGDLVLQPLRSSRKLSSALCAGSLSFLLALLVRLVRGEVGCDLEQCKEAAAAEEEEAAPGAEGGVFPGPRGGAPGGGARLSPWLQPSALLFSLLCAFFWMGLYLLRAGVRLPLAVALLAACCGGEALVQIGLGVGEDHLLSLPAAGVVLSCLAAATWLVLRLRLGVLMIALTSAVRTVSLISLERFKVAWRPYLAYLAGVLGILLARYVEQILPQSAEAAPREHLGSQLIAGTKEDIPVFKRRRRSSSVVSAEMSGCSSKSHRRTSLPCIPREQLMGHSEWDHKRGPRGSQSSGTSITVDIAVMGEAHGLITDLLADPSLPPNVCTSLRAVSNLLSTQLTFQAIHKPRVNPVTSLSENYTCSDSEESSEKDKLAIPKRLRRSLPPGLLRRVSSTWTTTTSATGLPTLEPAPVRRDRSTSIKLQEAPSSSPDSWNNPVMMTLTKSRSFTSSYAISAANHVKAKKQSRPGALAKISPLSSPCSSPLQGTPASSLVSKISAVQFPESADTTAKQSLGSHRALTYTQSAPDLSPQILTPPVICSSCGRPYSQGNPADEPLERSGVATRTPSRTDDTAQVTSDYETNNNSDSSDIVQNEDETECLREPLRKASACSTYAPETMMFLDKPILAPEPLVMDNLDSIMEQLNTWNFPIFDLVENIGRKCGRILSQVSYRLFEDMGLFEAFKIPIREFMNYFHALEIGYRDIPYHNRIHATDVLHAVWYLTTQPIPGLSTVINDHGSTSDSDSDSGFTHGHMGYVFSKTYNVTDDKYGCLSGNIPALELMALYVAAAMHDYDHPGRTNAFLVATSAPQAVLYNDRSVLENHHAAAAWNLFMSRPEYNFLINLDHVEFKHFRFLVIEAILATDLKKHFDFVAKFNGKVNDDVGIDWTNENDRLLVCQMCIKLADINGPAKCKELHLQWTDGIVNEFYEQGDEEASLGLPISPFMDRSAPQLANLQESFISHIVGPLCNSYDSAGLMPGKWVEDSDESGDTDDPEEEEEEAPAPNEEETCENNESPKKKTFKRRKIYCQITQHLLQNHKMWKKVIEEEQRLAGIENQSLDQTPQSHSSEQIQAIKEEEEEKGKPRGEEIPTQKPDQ
PDE1A, sequence (P54750 whole entry, canonical isoform): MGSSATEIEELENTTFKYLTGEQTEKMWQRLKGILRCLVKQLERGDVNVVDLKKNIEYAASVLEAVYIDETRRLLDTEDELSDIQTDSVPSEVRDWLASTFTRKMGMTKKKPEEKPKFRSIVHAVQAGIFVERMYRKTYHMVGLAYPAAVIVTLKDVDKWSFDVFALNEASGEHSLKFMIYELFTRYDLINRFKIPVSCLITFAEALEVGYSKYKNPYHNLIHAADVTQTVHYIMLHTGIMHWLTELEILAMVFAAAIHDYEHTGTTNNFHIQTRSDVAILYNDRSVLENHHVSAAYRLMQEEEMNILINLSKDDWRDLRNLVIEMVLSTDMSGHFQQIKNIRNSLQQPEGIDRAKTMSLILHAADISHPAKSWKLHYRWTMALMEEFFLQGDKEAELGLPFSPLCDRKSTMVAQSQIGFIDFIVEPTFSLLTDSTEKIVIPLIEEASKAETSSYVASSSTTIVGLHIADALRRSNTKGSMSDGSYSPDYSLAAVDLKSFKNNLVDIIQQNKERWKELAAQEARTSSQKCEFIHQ
PDE3B, sequence (Q13370 whole entry, canonical isoform): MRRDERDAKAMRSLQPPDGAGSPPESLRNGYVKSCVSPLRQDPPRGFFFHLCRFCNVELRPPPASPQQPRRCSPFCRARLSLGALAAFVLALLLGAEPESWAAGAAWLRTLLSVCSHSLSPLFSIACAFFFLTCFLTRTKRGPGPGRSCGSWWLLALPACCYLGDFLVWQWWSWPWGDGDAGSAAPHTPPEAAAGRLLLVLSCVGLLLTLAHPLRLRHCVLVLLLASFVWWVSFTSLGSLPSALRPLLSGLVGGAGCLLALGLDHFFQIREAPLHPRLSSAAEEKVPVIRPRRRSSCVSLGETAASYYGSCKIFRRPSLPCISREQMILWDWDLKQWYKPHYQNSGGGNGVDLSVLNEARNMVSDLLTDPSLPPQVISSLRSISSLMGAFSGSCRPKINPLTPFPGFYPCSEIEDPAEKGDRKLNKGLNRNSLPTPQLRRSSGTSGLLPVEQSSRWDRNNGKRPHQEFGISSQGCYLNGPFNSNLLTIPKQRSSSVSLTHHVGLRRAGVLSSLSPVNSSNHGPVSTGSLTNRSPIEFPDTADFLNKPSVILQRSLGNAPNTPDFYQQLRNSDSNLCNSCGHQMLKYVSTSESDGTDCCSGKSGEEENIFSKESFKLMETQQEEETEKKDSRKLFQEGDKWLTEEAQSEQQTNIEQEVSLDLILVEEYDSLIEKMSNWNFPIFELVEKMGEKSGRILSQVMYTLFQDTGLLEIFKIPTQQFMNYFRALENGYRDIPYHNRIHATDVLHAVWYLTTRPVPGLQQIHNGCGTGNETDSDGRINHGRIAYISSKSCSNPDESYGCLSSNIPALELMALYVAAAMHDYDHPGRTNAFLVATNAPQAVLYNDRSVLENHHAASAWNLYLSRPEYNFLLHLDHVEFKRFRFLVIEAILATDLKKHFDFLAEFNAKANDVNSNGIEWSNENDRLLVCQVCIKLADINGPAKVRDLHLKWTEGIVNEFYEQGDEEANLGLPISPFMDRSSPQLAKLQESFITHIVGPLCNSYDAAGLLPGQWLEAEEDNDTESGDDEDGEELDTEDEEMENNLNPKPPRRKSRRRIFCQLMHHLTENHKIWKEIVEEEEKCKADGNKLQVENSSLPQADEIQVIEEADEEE

Take `CC(C)(C)C1=NN(c2ccc(C(=O)O)cc2)C(c2ccc(Cl)cc2Cl)C1` (centres unmarked) [Compound 11, 4-(3-(tert-Butyl)-5-(2,4-dichlorophenyl)-4,5-dihydro-1H-pyrazol-1-yl) benzoic acid]: the inhibition at 50 µM at PDE4B2 came to 1.6%; at PDE3A (read-out: % inhibition at 50 μM, PDE3A (cAMP)), 12.4%; on PDE3A (read-out: % inhibition at 50 μM, PDE3A (cGMP)), 36.2%; on human recombinant PDE5 (read-out: % inhibition at 50 μM, PDE5A (cGMP)) it was 97%; on human recombinant PDE5 (read-out: PDE5 % inh at 50 (μM)), 97%; at PDE11A (read-out: % inhibition at 50 μM, PDE11A (cAMP)), 0.9%. Further, the inhibition at 50 µM came to 5.9% at PDE11A (read-out: % inhibition at 50 μM, PDE11A (cGMP)); 9.1% on PDE7A; 16.2% on PDE6C; 3.6% on PDE10A (read-out: % inhibition at 50 μM, PDE10A (cAMP)); 4.5% at PDE10A (read-out: % inhibition at 50 μM, PDE10A (cGMP)); 10.7% on PDE9A. Besides, the inhibition at 50 µM at PDE2A (read-out: % inhibition at 50 μM, PDE2A (cAMP)) is 5.6%; at PDE2A (read-out: % inhibition at 50 μM, PDE2A (cGMP)), 19.9%; at PDE8A, 4%; on PDE3B (read-out: % inhibition at 50 μM, PDE3B (cAMP)), 6.7%; on PDE3B (read-out: % inhibition at 50 μM, PDE3B (cGMP)), 15.7%; on PDE1A (read-out: % inhibition at 50 μM, PDE1A (cAMP)), 2.6%. On PDE1A (read-out: % inhibition at 50 μM, PDE1A (cGMP)), the inhibition at 50 µM is 22%. The IC50 on human recombinant PDE5 stood at 2700 nM. Moreover, the “relative potency/efficacy in increasing intracellular cGMP levels” value in assay [1] (comparison among tadalafil, celecoxib, 11 and 19) is “substantially higher efficacy; also recorded: higher cellular potency”. Besides, the “intracellular cGMP levels (luminescence), concentration dependence” value in assay [1] (pretreated with sodium nitroprusside) is reported as “concentration-dependent increase”. In addition, the “effect on activity of all other PDE isozymes” value in [2] was “without significantly affecting the activity”.

Broadly, the IC50 is the midpoint of a concentration-inhibition curve.
